Measured values from ChEMBL document CHEMBL1132289, “Novel potent and selective central 5-HT3 receptor ligands provided with different intrinsic efficacy. 2. Molecular basis of the intrinsic efficacy of arylpiperazine derivatives at the central 5-HT3 receptors” (J Med Chem, 1999).

Tests used:
[1] = target: T1, Serotonin 3 (5-HT3) receptor (Rattus norvegicus, UniProt P35563+Q9JJ16); assay: Inhibition of [3H]granisetron binding to 5-hydroxytryptamine 3 receptor (5-HT 3 receptor) of rat cortex and hippocampus tissue; type: tissue-based
T1 sequence (P35563 whole entry): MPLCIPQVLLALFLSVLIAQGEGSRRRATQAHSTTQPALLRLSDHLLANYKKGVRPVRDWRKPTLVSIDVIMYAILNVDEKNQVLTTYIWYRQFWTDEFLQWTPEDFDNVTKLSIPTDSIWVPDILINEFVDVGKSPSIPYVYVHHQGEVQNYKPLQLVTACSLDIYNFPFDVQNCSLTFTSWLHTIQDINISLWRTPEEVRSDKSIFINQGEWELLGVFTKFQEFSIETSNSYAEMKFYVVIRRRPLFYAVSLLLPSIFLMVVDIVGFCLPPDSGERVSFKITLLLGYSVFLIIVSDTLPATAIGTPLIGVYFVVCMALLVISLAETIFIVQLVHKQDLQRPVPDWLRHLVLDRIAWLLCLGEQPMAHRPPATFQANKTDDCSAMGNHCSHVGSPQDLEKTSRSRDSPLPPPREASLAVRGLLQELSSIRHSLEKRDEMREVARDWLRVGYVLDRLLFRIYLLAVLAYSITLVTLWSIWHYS
T1 sequence (Q9JJ16 whole entry): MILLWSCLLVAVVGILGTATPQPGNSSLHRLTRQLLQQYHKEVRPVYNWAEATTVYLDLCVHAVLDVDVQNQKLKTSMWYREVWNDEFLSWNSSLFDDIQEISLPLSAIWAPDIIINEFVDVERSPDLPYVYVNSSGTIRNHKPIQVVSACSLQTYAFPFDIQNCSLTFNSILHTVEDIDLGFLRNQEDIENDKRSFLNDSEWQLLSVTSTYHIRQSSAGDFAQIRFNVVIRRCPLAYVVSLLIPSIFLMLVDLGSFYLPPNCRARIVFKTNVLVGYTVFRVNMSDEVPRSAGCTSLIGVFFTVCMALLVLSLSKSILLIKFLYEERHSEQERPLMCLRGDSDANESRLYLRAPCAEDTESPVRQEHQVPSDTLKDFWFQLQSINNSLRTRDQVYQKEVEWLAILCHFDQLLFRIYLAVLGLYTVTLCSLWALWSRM

[2] = target: T2, Serotonin 3 (5-HT3) receptor (Rattus norvegicus) (UniProt P35563+Q9JJ16); assay: Intrinsic efficacy against 5-hydroxytryptamine 3 receptor; A means pure agonist; type: functional; settings: filed as agonist
Summary of the method: (§1)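 Mouse neuroblastoma × rat glioma NG 108-15 cells grown 2 days in DMEM; washed, then incubated 10 min at 37 °C in guanidinium buffer B (135 mM NaCl, 10 mM guanidinium, pH 7.4) with […] [14C]guanidinium, 10 μM substance P, 1 μM 5-HT where indicated, eight drug concentrations; ice-cold choline wash, NaOH lysis, scintillation counting. Triplicates; EC50 (agonists/partial agonists) or IC50 (antagonists).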

NG108-15 [3] = assay: (§2) Quantitative effect on the [14C]guanidinium accumulation in NG 108-15 cells (mouse neuroblastoma and rat glioma hybrid cells); type: functional, cell-based; settings: Murinae
Summary of the method: (§3)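 NG 108-15 cells grown 2 days, washed, then exposed 10 min at 37 °C to buffer containing 10 mM guanidinium, [14C]guanidinium, 10 μM substance P, and/or 1 μM 5-HT, with eight drug concentrations. Cells lysed in NaOH, then scintillation counting. EC50 for agonists, IC50 for antagonists. Triplicate per concentration.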

[4] = target: T1, Serotonin 3 (5-HT3) receptor; assay: Inhibition of [3H]granisetron binding to 5-hydroxytryptamine 3 receptor of rat cortical membrane
[5] = target: T3, 5-hydroxytryptamine receptor 1A (Rattus norvegicus, UniProt P19327); assay: Binding affinity against 5-hydroxytryptamine 1A receptor of rat hippocampus tissue.; type: tissue-based
T3 sequence (P19327 whole entry): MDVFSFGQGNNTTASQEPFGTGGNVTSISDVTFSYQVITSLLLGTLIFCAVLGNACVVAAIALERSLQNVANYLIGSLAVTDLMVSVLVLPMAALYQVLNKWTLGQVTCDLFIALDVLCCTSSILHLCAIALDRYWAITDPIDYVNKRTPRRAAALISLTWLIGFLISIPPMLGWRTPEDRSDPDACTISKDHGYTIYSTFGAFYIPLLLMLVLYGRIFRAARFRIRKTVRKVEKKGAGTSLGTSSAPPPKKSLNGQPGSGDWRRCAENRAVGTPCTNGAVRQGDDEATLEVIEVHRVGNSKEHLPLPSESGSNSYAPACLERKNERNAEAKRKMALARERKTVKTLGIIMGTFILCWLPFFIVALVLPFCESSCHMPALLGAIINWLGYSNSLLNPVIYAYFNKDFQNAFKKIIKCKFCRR
Summary of the method: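 Rat tissue homogenized in ice-cold 50 mM Tris HCl, resuspended in 50 mM Tris HCl pH 7.4. [3H]8-OH-DPAT 0.5 nM final, 4 mg tissue/sample, 0.5 mL incubation. Stopped by vacuum filtration through GF/B filters, scintillation counting. Mean ± SEM of three determinations.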

NG108-15 [6] = assay: as §2; type: functional, cell-based; settings: Murinae; remark: listed apart in the source
[7] = target: Sodium-dependent serotonin transporter (Rattus norvegicus, UniProt P31652); assay: Binding affinity towards Serotonin transporter was determined in rat forebrain membrane; type: cell membranes
Summary of the method: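 Membranes stored at -80 °C. [3H]paroxetine 0.1 nM final, 2 mg tissue/sample, 2.0 mL, in 50 mM Tris HCl pH 7.4 with 120 mM NaCl and 5 mM KCl. Filters presoaked in 0.5% poly(ethylenimine). Mean ± SEM of three determinations.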

[8] = target: T4, 5-hydroxytryptamine receptor 2A (Rattus norvegicus, UniProt P14842); assay: Binding affinity against 5-hydroxytryptamine 2A receptor of rat pre-frontal cortex.
Summary of the method: (§4)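 Membranes incubated with [3H]ketanserin 0.5 nM final, 8 mg tissue/sample, 0.5 mL, 50 mM Tris HCl pH 7.7. Filtration through GF/B filters, then scintillation counting. […] Mean ± SEM of three determinations.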

[9] = target: T5, 5-hydroxytryptamine receptor 2C (Rattus norvegicus, UniProt P08909); assay: Binding affinity against 5-hydroxytryptamine 2C receptor of rat cortex.
T5 sequence (P08909 whole entry): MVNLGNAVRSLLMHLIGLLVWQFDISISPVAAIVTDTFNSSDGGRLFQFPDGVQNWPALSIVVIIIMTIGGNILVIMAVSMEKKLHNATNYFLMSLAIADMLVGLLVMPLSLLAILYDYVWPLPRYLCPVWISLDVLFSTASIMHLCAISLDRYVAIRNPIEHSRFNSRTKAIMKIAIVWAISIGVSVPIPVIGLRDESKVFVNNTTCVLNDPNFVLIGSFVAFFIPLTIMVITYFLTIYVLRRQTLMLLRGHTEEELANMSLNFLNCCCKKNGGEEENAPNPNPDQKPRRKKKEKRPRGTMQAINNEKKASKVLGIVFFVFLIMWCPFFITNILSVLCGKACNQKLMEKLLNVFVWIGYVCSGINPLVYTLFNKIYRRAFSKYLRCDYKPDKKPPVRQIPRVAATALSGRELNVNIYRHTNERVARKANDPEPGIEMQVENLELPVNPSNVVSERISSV

[10] = target: T2, Serotonin 3 (5-HT3) receptor (Rattus norvegicus); assay: Intrinsic efficacy for rat 5-hydroxytryptamine 3 receptor; type: protein-complex assay; settings: filed as antagonist
[11] = target: T6, 5-hydroxytryptamine receptor 1B (Rattus norvegicus, UniProt P28564); assay: Binding affinity against 5-hydroxytryptamine 1B receptor of rat striatum.; type: tissue-based
[12] = target: T2, Serotonin 3 (5-HT3) receptor (Rattus norvegicus); assay: Intrinsic efficacy against 5-hydroxytryptamine 3 receptor; PA means partial agonist; type: functional; settings: filed as partial agonist; summary of the method: as §3
[13] = target: T5, 5-hydroxytryptamine receptor 2C; assay: Binding affinity against 5-hydroxytryptamine 2C receptor of rat cortex; type: tissue-based
[14] = target: T4, 5-hydroxytryptamine receptor 2A; assay: Binding affinity against 5-hydroxytryptamine 2A receptor of rat pre-frontal cortex; type: tissue-based; summary of the method: as §4
[15] = target: T6, 5-hydroxytryptamine receptor 1B; assay: Binding affinity against 5-hydroxytryptamine 1B receptor of rat striatum; type: tissue-based
Summary of the method: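 [3H]5-HT 2.3 nM final, 14 mg tissue/sample, 1.0 mL, in 50 mM Tris HCl pH 7.7 with 10 μM pargyline, 4 mM CaCl2 and 0.1% ascorbic acid. Filtration through GF/B filters, scintillation counting. […] Mean ± SEM of three determinations.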

NG108-15 [16] = assay: Quantitative effect on the [14C]guanidinium accumulation in NG 108-15 cells.; type: functional, cell-based; settings: Murinae; summary of the method: as §1

T6 sequence (P28564 whole entry): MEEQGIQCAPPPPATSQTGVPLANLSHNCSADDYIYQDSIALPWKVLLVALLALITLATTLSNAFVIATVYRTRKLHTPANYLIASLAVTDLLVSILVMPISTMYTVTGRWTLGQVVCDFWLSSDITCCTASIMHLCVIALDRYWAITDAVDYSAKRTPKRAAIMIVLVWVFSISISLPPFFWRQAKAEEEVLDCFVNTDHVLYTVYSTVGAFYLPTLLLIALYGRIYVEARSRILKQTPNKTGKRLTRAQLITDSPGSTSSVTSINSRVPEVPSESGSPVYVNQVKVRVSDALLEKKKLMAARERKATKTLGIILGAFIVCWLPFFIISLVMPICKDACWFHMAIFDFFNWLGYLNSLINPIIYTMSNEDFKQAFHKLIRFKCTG
Sequence of Sodium-dependent serotonin transporter (P31652 whole entry): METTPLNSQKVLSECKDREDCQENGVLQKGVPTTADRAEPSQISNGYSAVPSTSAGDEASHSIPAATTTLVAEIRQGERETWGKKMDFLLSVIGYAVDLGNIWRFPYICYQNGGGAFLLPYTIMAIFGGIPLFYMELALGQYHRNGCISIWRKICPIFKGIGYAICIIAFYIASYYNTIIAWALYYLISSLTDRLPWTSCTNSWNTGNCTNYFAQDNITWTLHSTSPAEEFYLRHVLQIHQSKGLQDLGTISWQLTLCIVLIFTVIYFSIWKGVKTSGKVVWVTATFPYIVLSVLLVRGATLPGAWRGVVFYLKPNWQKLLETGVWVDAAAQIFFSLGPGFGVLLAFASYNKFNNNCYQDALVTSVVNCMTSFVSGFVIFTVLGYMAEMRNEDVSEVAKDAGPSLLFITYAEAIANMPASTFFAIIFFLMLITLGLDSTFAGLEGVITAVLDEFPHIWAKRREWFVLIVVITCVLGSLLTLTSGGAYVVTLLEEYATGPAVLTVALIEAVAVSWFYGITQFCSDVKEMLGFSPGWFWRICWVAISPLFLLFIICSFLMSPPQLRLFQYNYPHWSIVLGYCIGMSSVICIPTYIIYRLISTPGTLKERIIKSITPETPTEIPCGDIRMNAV
T4 sequence (P14842 whole entry): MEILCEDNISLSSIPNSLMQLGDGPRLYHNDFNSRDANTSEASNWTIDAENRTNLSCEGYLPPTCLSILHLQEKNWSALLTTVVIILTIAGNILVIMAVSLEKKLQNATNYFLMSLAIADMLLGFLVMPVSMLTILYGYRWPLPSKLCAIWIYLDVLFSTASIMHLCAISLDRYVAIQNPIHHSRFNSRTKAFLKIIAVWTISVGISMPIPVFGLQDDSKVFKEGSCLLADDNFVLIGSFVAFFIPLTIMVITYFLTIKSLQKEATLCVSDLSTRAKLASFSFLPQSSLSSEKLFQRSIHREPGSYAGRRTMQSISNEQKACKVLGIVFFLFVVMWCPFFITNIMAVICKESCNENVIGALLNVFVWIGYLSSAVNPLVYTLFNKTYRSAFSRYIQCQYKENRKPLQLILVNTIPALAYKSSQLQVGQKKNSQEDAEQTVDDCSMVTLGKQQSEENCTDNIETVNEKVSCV

For CN1CCN(c2nc3c(c4c2CSc2ccccc2-4)CCCC3)CC1, which Ki [1] is on record?
The Ki was 2.7 µM.

Which Ki [1] does the source give for CCOC(=O)c1c(N2CCN(C)CC2)nc2cccc3c2c1-c1ccccc1-3 here?
Its Ki is 0.0039 µM.

Which Intrinsic efficacy [2] does the source give for CN1CCN(c2nc3ccccc3c3ccccc23)CC1 here?
Its Intrinsic efficacy is “Agonist”.

What about the EC50 (NG108-15 [3]) of the same compound?
The EC50 was 0.01 µM.

How did the Ki [4] turn out when c1ccc2c(c1)CCc1c(N3CCOCC3)nc3ccccc3c1-2 was run?
Its Ki is greater than 5.3 µM.

Which Ki [5] does the source give for CN1CCN(c2nc3ccccc3c3c2CCc2sccc2-3)CC1 here?
Its Ki is 12 µM.

And the Ki [4]?
The Ki was 0.0057 µM.

And the IC50 (NG108-15 [6])?
Its IC50 is 0.062 µM.

What about the Ki [7] of the same compound?
The Ki was 4.6 µM.

And the Ki [8]?
Its Ki is 3.1 µM.

And the Ki [9]?
Its Ki is 420 µM.

And the Intrinsic efficacy [10]?
The Intrinsic efficacy was “Antagonist”.

And the Ki [11]?
The Ki was 1.5 µM.

With CCCCOC(=O)c1c(N2CCN(C)CC2)nc2cccc3c2c1-c1ccccc1-3 as the compound, how does the Ki [1] read?
The Ki was 0.078 µM.

Which results are given for CCCN(CCC)C(=O)c1c(N2CCN(C)CC2)nc2cccc3c2c1-c1ccccc1-3?
Ki [1]: 0.003 µM; Intrinsic efficacy [12]: Partial agonist

What does the source list for CN1CCN(c2nc3ccccc3c3c2CCc2ccccc2-3)CC1?
IC50 (NG108-15 [6]): 0.0046 µM; Intrinsic efficacy [10]: Antagonist; Ki [1]: 0.0042 µM

Which Ki [4] does the source give for CN1CCN(c2nc3ccccc3c3c2CCC2CCCCC32)CC1 (stereo not drawn) here?
The Ki was 0.029 µM.

What about the IC50 (NG108-15 [6]) of the same compound?
The IC50 was 0.25 µM.

What about the Intrinsic efficacy [10] of the same compound?
The Intrinsic efficacy was “Antagonist”.

CN1CCN(c2ccnc3c2ccc2ccccc23)CC1 was tested. Which Ki [1] did it give?
Its Ki is 0.49 µM.

Which Ki [4] does the source give for CN1CCN(c2nc3ccccc3c3c2CSc2ccccc2-3)CC1 here?
The Ki was 0.019 µM.

CN1CCN(c2cc(C34C[C@H]5C[C@@H](C3)C[C@@H](C4)C5)c3ccccc3n2)CC1 was tested. Which IC50 (NG108-15 [6]) did it give?
Its IC50 is 0.08 µM.

What about the Intrinsic efficacy [10] of the same compound?
Its Intrinsic efficacy is “Antagonist”.

And the Ki [1]?
The Ki was 0.08 µM.

Which Ki [4] does the source give for CN1CCN(c2nc3ccccc3c3c2ccc2ccccc23)CC1 here?
The Ki was 0.046 µM.

c1ccc2nc(N3CCNCC3)ccc2c1 was tested. Which Intrinsic efficacy [2] did it give?
Its Intrinsic efficacy is “Agonist”.

How did the Intrinsic efficacy [2] turn out when CN1CCN(c2nccc3c2CCc2ccccc2-3)CC1 was run?
The Intrinsic efficacy was “Agonist”.

And the EC50 (NG108-15 [3])?
Its EC50 is 0.007 µM.

And the Ki [1]?
The Ki was 0.016 µM.

CN1CCN(c2cc3c4c(cccc4n2)-c2ccccc2-3)CC1 was tested. Which Ki [5] did it give?
Its Ki is 24 µM.

And the Ki [7]?
Its Ki is 1.6 µM.

And the Ki [13]?
Its Ki is greater than 10 µM.

And the Ki [14]?
Its Ki is 13 µM.

What about the EC50 (NG108-15 [3]) of the same compound?
Its EC50 is 0.012 µM.

And the Ki [1]?
The Ki was 0.0018 µM.

And the Intrinsic efficacy [12]?
The Intrinsic efficacy was “Partial agonist”.

And the Ki [15]?
The Ki was 0.64 µM.

How did the Intrinsic efficacy [10] turn out when CN1C2CCCC1CC(NC(=O)c1nn(C)c3ccccc13)C2 (stereo not drawn) was run?
Its Intrinsic efficacy is “Antagonist”.

Which Intrinsic efficacy [2] does the source give for NCCc1c[nH]c2ccc(O)cc12 [SEROTONIN] here?
Its Intrinsic efficacy is “Agonist”.

What about the EC50 (NG108-15 [16]) of the same compound?
The EC50 was 0.298 µM.

Which results are given for CN1CCN(c2nc3ccccc3c(-c3ccccc3)c2COC(=O)c2ccccc2)CC1?
Ki [5]: 4.1 µM; IC50 (NG108-15 [6]): 0.009 µM; Ki [7]: 1.1 µM; Ki [13]: 0.031 µM; Ki [14]: > 10 µM; Intrinsic efficacy [10]: Antagonist; Ki [1]: 0.0088 µM; Ki [15]: 7.6 µM

CN1CCN(c2nc3c(c4c2CCc2ccccc2-4)CCCC3)CC1 was tested. Which Ki [1] did it give?
The Ki was 2.3 µM.

Which results are given for CN1CCN(c2nc3ccccc3c3c2CCCC3)CC1?
EC50 (NG108-15 [3]): 0.00025 µM; Intrinsic efficacy [12]: Partial agonist

c1ccc2c(c1)ccc1c(N3CCOCC3)nccc12 was tested. Which Ki [1] did it give?
The Ki was 4.9 µM.

CN1CCN(c2nc3ccccc3c3c2C(=O)c2ccccc2-3)CC1 was tested. Which IC50 (NG108-15 [6]) did it give?
The IC50 was 0.139 µM.

What about the Intrinsic efficacy [10] of the same compound?
Its Intrinsic efficacy is “Antagonist”.

And the Ki [1]?
Its Ki is 0.02 µM.

Which IC50 (NG108-15 [6]) does the source give for CN1CCN(c2nc3ccccc3c3c2CC2CCC3C2)CC1 (stereo not drawn) here?
Its IC50 is 0.008 µM.

And the Intrinsic efficacy [10]?
The Intrinsic efficacy was “Antagonist”.

How did the Intrinsic efficacy [2] turn out when CN1CCN(c2nccc3c2ccc2ccccc23)CC1 was run?
Its Intrinsic efficacy is “Agonist”.

And the EC50 (NG108-15 [3])?
The EC50 was 0.03 µM.

What about the Ki [1] of the same compound?
Its Ki is 0.029 µM.
